Data taken from ChEMBL document CHEMBL4382258, “Design and Optimization of Sulfone Pyrrolidine Sulfonamide Antagonists of Transient Receptor Potential Vanilloid-4 with in Vivo Activity in a Pulmonary Edema Model” (J Med Chem, 2018).
In brackets after ≈: the same amount, converted by molar mass.

Columns and labels:
[1] = Clearance adjusted for unbound fraction in Sprague-Dawley rat at 1 mg/kg, iv administered as 30 mins infusion by LC/MS/MS analysis; type: ADME, organism-based; conditions: in vivo, 0.5 h
[2] = molecular target: T1, Transient receptor potential cation channel subfamily V member 4 (Homo sapiens, UniProt Q9HBA0); assay: Antagonist activity at human TRPV4 expressed in BHK/AC9 cells assessed as inhibition of GSK634775-induced […] pre-incubated for 10 mins followed by agonist addition by Fluo-4-AM dye-based FLIPR assay; type: cell-based
T1 sequence (Q9HBA0 whole entry): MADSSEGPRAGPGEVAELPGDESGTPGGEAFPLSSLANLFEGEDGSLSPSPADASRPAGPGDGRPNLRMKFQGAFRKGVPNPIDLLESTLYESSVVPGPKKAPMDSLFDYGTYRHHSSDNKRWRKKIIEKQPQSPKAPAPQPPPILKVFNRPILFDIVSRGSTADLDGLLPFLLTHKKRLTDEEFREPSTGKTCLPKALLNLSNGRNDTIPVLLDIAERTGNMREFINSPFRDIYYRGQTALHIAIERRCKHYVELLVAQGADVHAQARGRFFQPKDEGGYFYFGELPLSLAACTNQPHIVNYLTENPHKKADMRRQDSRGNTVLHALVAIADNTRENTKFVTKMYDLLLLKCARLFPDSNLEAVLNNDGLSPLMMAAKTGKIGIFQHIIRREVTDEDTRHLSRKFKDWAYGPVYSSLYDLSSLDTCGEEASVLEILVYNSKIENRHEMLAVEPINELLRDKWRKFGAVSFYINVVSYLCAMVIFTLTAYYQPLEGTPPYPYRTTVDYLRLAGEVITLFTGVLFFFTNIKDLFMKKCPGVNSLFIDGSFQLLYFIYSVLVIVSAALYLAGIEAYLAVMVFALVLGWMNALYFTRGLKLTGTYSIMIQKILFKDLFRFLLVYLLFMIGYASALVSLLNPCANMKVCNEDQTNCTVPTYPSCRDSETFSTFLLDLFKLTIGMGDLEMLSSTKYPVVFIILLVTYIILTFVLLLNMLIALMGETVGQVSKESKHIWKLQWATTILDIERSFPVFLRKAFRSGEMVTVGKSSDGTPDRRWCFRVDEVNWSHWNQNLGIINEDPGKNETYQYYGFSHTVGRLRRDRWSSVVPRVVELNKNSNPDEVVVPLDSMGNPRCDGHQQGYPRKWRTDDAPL

[3] = Oral bioavailability in Sprague-Dawley rat at 2 mg/kg by LC/MS/MS analysis; type: ADME, organism-based; conditions: in vivo
[4] = Volume of distribution at steady state in Sprague-Dawley rat at 1 mg/kg, iv or 2 mg/kg, po by LC/MS/MS analysis; type: ADME, organism-based; conditions: in vivo, read-out: Vdss
[5] = Metabolic stability in rat liver microsomes assessed as parent compound remaining after 30 mins; type: ADME, Microsome; conditions: read-out: Stability
Procedure, shortened: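 Rat liver microsomes incubated 30 min with glutathione for trapping; parent remaining measured.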

[6] = Clearance in Sprague-Dawley rat at 1 mg/kg, iv administered as 30 mins infusion by LC/MS/MS analysis; type: ADME, organism-based; conditions: in vivo
[7] = MRT in Sprague-Dawley rat at 1 mg/kg, iv or 2 mg/kg, po by LC/MS/MS analysis; type: ADME, organism-based; conditions: in vivo
[8] = molecular target: T1, Transient receptor potential cation channel subfamily V member 4; assay: Antagonist activity at human TRPV4 expressed in HEK cells assessed as inhibition of GSK634775-induced […] pre-incubated for 10 mins followed by agonist addition by Fluo-4-AM dye-based FLIPR assay; type: cell-based
Procedure, shortened: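 TRPV4 from human recombinant channels in HEK cells; block of calcium mobilization evoked by agonist GSK634775, read on a fluorescent imaging plate reader; reported potency is an average of repeat determinations.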

[9] = Permeability of the compound by PAMPA; type: ADME; conditions: read-out: permeability
HepG2 [10] = assay: Induction of phospholipidosis in human HepG2 cells after 72 hrs by fluorescence assay; type: cell-based; conditions: hepg2, 72 h
HepG2 [11] = assay: Induction of phospholipidosis in human HepG2 cells after 72 hrs by fluorescence assay relative to control; type: cell-based; conditions: hepg2, 72 h
[12] = Kinetic aqueous solubility of the compound by chemiluminescence nitrogen detection analysis; conditions: buffer
[13] = molecular target: T1, Transient receptor potential cation channel subfamily V member 4; assay: Antagonist activity at TRPV4 (unknown origin)
[14] = molecular target: Voltage-gated inwardly rectifying potassium channel KCNH2 (Homo sapiens, UniProt Q12809); assay: Inhibition of human ERG expressed in CHO cells by Qpatch assay
Voltage-gated inwardly rectifying potassium channel KCNH2, sequence (Q12809 whole entry): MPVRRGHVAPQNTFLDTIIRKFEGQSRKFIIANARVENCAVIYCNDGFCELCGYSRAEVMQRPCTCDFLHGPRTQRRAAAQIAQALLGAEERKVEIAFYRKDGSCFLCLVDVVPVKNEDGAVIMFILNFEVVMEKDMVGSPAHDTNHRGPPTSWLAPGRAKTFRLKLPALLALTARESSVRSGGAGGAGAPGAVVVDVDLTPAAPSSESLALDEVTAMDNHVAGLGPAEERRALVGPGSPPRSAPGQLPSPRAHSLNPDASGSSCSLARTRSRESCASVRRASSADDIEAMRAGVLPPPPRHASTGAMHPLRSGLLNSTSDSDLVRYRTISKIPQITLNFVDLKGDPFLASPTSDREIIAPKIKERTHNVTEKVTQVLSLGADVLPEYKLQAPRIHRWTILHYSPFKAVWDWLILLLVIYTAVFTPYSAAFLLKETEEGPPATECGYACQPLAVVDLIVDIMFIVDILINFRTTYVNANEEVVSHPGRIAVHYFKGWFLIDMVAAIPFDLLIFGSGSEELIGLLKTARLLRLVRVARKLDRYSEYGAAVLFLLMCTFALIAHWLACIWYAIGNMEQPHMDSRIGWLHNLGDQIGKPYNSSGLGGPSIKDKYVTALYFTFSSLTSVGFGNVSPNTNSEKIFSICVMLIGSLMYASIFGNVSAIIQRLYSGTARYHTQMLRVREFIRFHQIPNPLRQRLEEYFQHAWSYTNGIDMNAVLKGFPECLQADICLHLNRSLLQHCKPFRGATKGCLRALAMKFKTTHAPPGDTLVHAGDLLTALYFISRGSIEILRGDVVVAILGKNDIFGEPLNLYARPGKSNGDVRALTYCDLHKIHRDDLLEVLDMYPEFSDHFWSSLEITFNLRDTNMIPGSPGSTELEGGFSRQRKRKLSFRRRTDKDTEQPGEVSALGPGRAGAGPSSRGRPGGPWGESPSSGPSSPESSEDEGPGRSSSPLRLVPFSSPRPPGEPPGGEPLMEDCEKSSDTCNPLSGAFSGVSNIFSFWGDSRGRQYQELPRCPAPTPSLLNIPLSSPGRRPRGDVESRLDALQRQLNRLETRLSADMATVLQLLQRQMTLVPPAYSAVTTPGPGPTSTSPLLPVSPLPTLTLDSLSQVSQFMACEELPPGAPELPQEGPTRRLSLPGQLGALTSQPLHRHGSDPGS

Cytochrome P450 3A4 [15] = molecular target: T2, Cytochrome P450 3A4 (Homo sapiens, UniProt P08684); assay: Reversible inhibition of CYP3A4 (unknown origin) in presence of NADPH by vivid red substrate-based assay
T2 sequence (P08684 whole entry): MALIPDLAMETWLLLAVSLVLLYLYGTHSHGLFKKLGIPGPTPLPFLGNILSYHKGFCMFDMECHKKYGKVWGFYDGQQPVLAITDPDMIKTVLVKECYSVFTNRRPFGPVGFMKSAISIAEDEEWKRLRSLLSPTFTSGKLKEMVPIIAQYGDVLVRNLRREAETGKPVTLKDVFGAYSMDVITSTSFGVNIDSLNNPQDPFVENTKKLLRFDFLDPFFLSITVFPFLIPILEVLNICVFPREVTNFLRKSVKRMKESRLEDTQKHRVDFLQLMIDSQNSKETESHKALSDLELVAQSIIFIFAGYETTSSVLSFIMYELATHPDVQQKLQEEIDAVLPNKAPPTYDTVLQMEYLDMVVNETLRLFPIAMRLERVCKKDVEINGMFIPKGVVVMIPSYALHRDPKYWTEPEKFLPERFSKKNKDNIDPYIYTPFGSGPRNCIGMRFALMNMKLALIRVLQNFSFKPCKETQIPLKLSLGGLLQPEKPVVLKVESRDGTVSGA

[16] = Lipophilicity, chromatographic hydrophobicity index of the compound in immobilized artificial membrane
Cytochrome P450 3A4 [17] = molecular target: T2, Cytochrome P450 3A4; conditions: 100 µM
[18] = pH 10.5 – pH 7.4
Rattus norvegicus [19] = assay: (§1) Reversal of heart failure-induced pulmonary edema in Sprague-Dawley rat assessed as inhibition of GSK1016790A-induced increase in lung wet weight to body weight ratio at 0.26 mg/kg, iv bolus loading dose followed by 0.2 ug/kg/min, iv continuous infusion dose for 60 mins prior to agonist administration relative to control; type: functional
Procedure, shortened: (§2)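 Rats given vehicle or antagonist by i.v. infusion, then agonist GSK1016790A i.v. at 10 µg/kg/min for 10 min (100 µg/kg total). Edema scored as wet lung weight/body weight ratio against naïve animals; inhibition computed from the agonist response; mean ± SEM.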

[20] = Plasma concentration in Sprague-Dawley rat heart failure-induced pulmonary edema model at 0.26 mg/kg, iv bolus loading dose followed by 0.2 ug/kg/min, iv continuous infusion dose for 60 mins; type: ADME, organism-based
[21] = Fraction unbound in Sprague-Dawley rat heart failure-induced pulmonary edema model at 0.09 to 0.78 mg/kg, iv bolus loading dose followed by 0.07 to 0.6 ug/kg/min, iv continuous infusion dose for 60 mins; type: ADME, organism-based; conditions: in vivo
Rattus norvegicus [22] = assay: as §1, with “0.09 to 0.78” for “0.26”, “0.07 to 0.6” for “0.2”, “administration” for “administration relative to control”; type: functional, organism-based; procedure, shortened: as §2
[23] = molecular target: Transient receptor potential cation channel subfamily V member 4 (Rattus norvegicus, UniProt Q9ERZ8); assay: Antagonist activity at rat TRPV4 expressed in BHK/AC9 cells assessed as inhibition of GSK634775-induced […] pre-incubated for 10 mins followed by agonist addition by Fluo-4-AM dye-based FLIPR assay; type: cell-based
Transient receptor potential cation channel subfamily V member 4 (Rattus norvegicus, UniProt Q9ERZ8), sequence (Q9ERZ8 whole entry, the tested form may be a part): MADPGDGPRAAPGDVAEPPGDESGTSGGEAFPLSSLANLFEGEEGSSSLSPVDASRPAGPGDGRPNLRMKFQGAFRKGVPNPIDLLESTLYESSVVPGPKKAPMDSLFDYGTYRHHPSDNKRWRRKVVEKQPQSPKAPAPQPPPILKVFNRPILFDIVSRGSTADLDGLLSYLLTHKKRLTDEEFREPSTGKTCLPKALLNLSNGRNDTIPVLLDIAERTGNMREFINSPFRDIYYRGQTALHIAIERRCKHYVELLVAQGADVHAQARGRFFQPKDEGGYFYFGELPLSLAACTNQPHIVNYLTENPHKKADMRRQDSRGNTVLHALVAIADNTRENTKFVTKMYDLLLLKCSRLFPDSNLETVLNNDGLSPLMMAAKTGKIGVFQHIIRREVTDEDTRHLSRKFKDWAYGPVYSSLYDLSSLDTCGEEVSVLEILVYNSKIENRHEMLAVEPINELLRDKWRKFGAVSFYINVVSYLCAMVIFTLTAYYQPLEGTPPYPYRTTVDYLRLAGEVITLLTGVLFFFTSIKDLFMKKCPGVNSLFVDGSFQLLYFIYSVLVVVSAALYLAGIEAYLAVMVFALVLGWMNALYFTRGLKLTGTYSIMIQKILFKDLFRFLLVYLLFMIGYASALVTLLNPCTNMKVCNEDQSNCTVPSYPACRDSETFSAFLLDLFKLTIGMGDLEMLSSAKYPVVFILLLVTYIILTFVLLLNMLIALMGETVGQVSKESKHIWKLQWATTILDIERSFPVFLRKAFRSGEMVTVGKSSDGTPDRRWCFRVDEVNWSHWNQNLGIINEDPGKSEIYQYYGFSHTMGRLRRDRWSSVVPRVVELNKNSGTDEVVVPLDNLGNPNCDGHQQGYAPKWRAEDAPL

[24] = Plasma concentration in Sprague-Dawley rat heart failure-induced pulmonary edema model at 0.09 mg/kg, iv bolus loading dose followed by 0.07 ug/kg/min, iv continuous infusion dose for 60 mins; type: ADME, organism-based
[25] = Plasma concentration in Sprague-Dawley rat heart failure-induced pulmonary edema model at 0.78 mg/kg, iv bolus loading dose followed by 0.6 ug/kg/min, iv continuous infusion dose for 60 mins; type: ADME, organism-based
[26] = molecular target: T1, Transient receptor potential cation channel subfamily V member 4; assay: Antagonist activity at human TRPV4 expressed in HEK cells assessed as inhibition of GSK634775-induced Ca2+ influx by FLIPR assay; type: cell-based

| CL free [1] [mL/min/kg] | IC50 [2] [nM] | bioavailability [3] [%] | Vd [4] [L/kg] | clearance [6] [mL/min/kg] | MRT [7] [h] | IC50 [8] [nM] | Compound | further results |
| --- | --- | --- | --- | --- | --- | --- | --- | --- |
| 14 | 2 | 51 | 1.2 | 25 | 0.8 | – | N#Cc1ccc(S(=O)(=O)[C@H]2CN(S(=O)(=O)c3ccc(Cl)cc3Cl)C[C@@]2(O)CO)cc1F | remaining at 0.5 h [5]: 46% |
| 9 | – | 100 | 2.3 | 25 | 1.7 | 7.9 | N#Cc1ccc(S(=O)(=O)[C@H]2CN(S(=O)(=O)c3ccc(Cl)cc3Cl)C[C@@]2(O)CO)cc1 | remaining at 0.5 h [5]: 89%; Papp [9]: 45 ×10⁻⁶ cm/s |
| – | – | – | – | – | – | 159 | N#Cc1ccc(S(=O)(=O)[C@@H]2CN(S(=O)(=O)c3ccc(Cl)cc3Cl)C[C@]2(O)CO)cc1 | – |
| – | – | – | – | – | – | 1590 | N#Cc1ccc(S(=O)(=O)[C@@H]2CN(S(=O)(=O)c3ccc(Cl)cc3Cl)C[C@@]2(O)CO)cc1 | – |
| 2.7 | – | 22 | 4 | 12 | 5.7 | – | N#Cc1ccc(S(=O)(=O)N2C[C@H](S(=O)(=O)c3ccc(Cl)cc3)[C@](O)(CN)C2)c(Cl)c1 | pMED (HepG2 [10]): 4.7; Activity (HepG2 [11]): 425% |
| 1.2 | 631 | 62 | 4.1 | 22 | 3 | – | N#Cc1ccc(S(=O)(=O)N2C[C@H](S(=O)(=O)c3ccc(Cl)cc3)[C@](O)(CO)C2)cn1 | – |
| 8.9 | 40 | 80 | 2.7 | 48 | 0.9 | – | N#Cc1ccc(S(=N)(=O)N2C[C@H](S(=O)(=O)c3ccc(Cl)cc3)[C@](O)(CO)C2)c(Cl)c1 (some centres undefined) | – |
| 4 | 3.2 | 15 | 2.2 | 35 | 1 | – | N#Cc1ccc(S(=O)(=O)[C@H]2CN(S(=O)(=O)c3ccc(C#N)cc3Cl)C[C@@]2(O)CO)cc1 | solubility kinetic [12]: 400 µM (≈ 193 µg/mL); Papp [9]: 35 ×10⁻⁶ cm/s |
| – | – | – | – | – | – | 50 | N#Cc1ccc(S(=O)(=O)[C@H]2CN(S(=O)(=O)c3ccc(Cl)cc3Cl)C[C@]2(O)CO)cc1 | – |
| 4.8 | 20 | 38 | 3.2 | 52 | 1 | – | N#Cc1ccc(S(=O)(=O)N2C[C@H](S(=N)(=O)c3ccc(Cl)cc3)[C@](O)(CO)C2)c(Cl)c1 (some centres undefined) | – |
| – | – | – | – | – | – | – | CC(C)(C)c1cc(N2C[C@@]3(CCC[C@](C)(Cn4cnc5ccc(C#N)cc54)C3)OC2=O)no1 | IC50 [13]: 7.5 nM |
| – | – | – | – | – | – | 32 | N#Cc1ccc(O[C@H]2CN(S(=O)(=O)c3ccc(Cl)cc3Cl)C[C@@H]2O)cc1 | – |
| 66 | 20 | 8 | 3.6 | 310 | 0.2 | – | N#Cc1ccc(S(=O)(=O)N2C[C@H](S(=O)(=O)c3ccc(Cl)cc3)[C@](O)(CO)C2)c(C(F)(F)F)n1 | – |
| 3.8 | 0.5 | 64 | 1.3 | 12 | 1.9 | – | N#Cc1ccc(S(=O)(=O)N2C[C@H](S(=O)(=O)c3ccc(Cl)cn3)[C@](O)(CN)C2)c(Cl)c1 | IC50 [14]: 8000 nM; pMED (HepG2 [10]): < 4; IC50 (Cytochrome P450 3A4 [15]): 300 nM; CHI [16]: 42; solubility kinetic [12]: 500 µM (≈ 246 µg/mL); TDI (Cytochrome P450 3A4 [17]): Not Active; ΔCHI [18]: -2.2 |
| 15 | – | 46 | 2.4 | 74 | 0.6 | – | N#Cc1ccc(O[C@H]2CN(S(=O)(=O)c3ccc(Cl)cc3Cl)C[C@@]2(O)CO)cc1 | Papp [9]: 37 ×10⁻⁶ cm/s |
| 30 | – | 100 | 1.1 | 9 | 2 | 25 | N#Cc1ccc(S(=O)(=O)[C@H]2CN(S(=O)(=O)c3ccc(Cl)cc3Cl)C[C@@H]2O)cc1 | Papp [9]: 78 ×10⁻⁶ cm/s |
| 1.7 | 0.5 | 56 | 0.2 | 1.7 | 2.2 | – | N#Cc1ccc(S(=O)(=O)N2C[C@H](S(=O)(=O)c3ccc(Cl)cn3)[C@@](O)(CN)C2)c(Cl)c1 | IC50 [14]: 8000 nM; inhibition (INH) (Rattus norvegicus [19]): 88%; concentration at 1 h [20]: 2100 nM; pMED (HepG2 [10]): < 4; fraction unbound at 1 h [21]: 0.014; IC50 (Cytochrome P450 3A4 [15]): 4000 nM; CHI [16]: 36; solubility kinetic [12]: 500 µM (≈ 246 µg/mL); fIC50 (Rattus norvegicus [22]): 8.5 nM; IC50 (Rattus norvegicus [22]; Rattus norvegicus, Sprague-Dawley): 611 nM; IC50 [23]: 1 nM; TDI (Cytochrome P450 3A4 [17]): Not Active; ΔCHI [18]: 3.7; concentration at 1 h [24]: 400 nM; concentration at 1 h [25]: 4500 nM |
| 7 | 2 | 25 | 2.6 | 82 | 0.5 | – | N#Cc1ccc(S(=O)(=O)[C@H]2CN(S(=O)(=O)c3ccc(Cl)cc3C#N)C[C@@]2(O)CO)cc1 | solubility kinetic [12]: 380 µM (≈ 183 µg/mL) |
| 11 | – | 62 | 2 | 23 | 1.4 | – | N#Cc1ccc(S(=O)(=O)N2C[C@H](S(=O)(=O)c3ccc(Cl)cn3)[C@](O)(CO)C2)c(Cl)c1 | – |
| – | – | – | – | – | – | – | O=C(NC1(c2ccccc2)CC1)c1c(CN2CCC(N3CCCCC3)CC2)c(-c2cccc(C(F)(F)F)c2)nc2cc(Br)ccc12 | IC50 [26]: 50 nM |
